Drawing on ChEMBL document CHEMBL4392872, “Phomanolides C-F from a Phoma sp.: Meroterpenoids Generated via Hetero-Diels-Alder Reactions” (J Nat Prod, 2019), this text covers Activity and IC50 for four compounds.

Active and inactive are the calls of the source. The rule behind the calls is not given here.

Type in all cases: functional, cell-based
In experiment [1] the test system is U-251. The experiment is described as follows: Cytotoxicity against human U251 cells at 50 uM measured after 48 hrs by MTS assay.
Experiment [2] concerns H4. The experiment can be described thus: Cytotoxicity against human H4 cells at 50 uM measured after 48 hrs by MTS assay. (Tetrazolium assays rely on reduction of a dye to a coloured formazan, in cell work by metabolically active cells.)
Experiment [3] concerns SH-SY5Y. The experiment is described as follows: Cytotoxicity against human SH-SY5Y cells at 50 uM measured after 48 hrs by MTS assay.
The subject of experiment [4] is MCF7. The experiment is described as follows: Cytotoxicity against human MCF7 cells at 50 uM measured after 48 hrs by MTS assay.
For experiment [5], the system named is HeLa. The experiment is described as follows: Cytotoxicity against human HeLa cells at 50 uM measured after 48 hrs by MTS assay.
Experiment [6] has as its system H4. The experiment can be described thus: Cytotoxicity against human H4 cells measured after 48 hrs by MTS assay. The settings on record: H4, 48 h. An outline of the steps: (§1)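 Cells seeded at 1.0 × 10^4 per well and allowed to attach overnight. Medium then replaced with medium holding the test compound, positive control cisplatin, or 0.1% DMSO vehicle. Incubated 48 h at 37 °C, 5% CO2. MTS added and incubated 90 min at 37 °C in the dark, then OD read at 490 nm. Triplicate wells per concentration; each test run three times.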

The subject of experiment [7] is U-251. The experiment can be described thus: Cytotoxicity against human U251 cells measured after 48 hrs by MTS assay. The note with it: U-251, 48 h. Summed up:
as §1

Experiment [8] relates to SH-SY5Y. The experiment can be described thus: Cytotoxicity against human SH-SY5Y cells measured after 48 hrs by MTS assay. An outline of the steps:
as §1

The test system of experiment [9] is MCF7. The experiment can be described thus: Cytotoxicity against human MCF7 cells measured after 48 hrs by MTS assay. The settings on record: MCF7, 48 h. An outline of the steps: as §1
The test system of experiment [10] is HeLa. The experiment can be described thus: Cytotoxicity against human HeLa cells measured after 48 hrs by MTS assay. An outline of the steps: as §1

In the case of `CC1=CC(=O)O[C@@]23CC(=O)O[C@@]12C[C@H]1C[C@H](O)[C@@]2(C)Oc4cc(O)cc(C)c4C[C@H]2CC(C)(C)/C=C/C[C@]1(C)O3`, the outcome in the experiment on U-251 [1], in the experiment on H4 [2], in the experiment on SH-SY5Y [3], with MCF7 [4] and in the experiment on HeLa [5] was inactive.
Regarding `CC1=CC(=O)O[C@@]23CC(=O)O[C@@]12C[C@H]1C[C@H](O)/C(C)=C\CC(C)(C)/C=C/C[C@]1(C)O3`, the result in the experiment on U-251 [1], with H4 [2], in the experiment with SH-SY5Y [3], in the experiment on MCF7 [4] and in the experiment on HeLa [5] was inactive.
Take `CC1=CC(=O)O[C@@]23CC(=O)O[C@@]12C[C@H]1C[C@H](O)[C@@]2(C)Oc4cc(O)c(=O)cc(C)c4C[C@H]2CC(C)(C)/C=C/C[C@]1(C)O3`: the IC50 (in general, the concentration that inhibits the measured activity by half) in the experiment with H4 [6] is 44.6 µM; in the experiment with U-251 [7] it was 38.8 µM; in the experiment with SH-SY5Y [8] it was 132 µM; with MCF7 [9], 68.4 µM.
For the compound `Cc1cc(O)cc2c1C[C@H]1CC(C)(C)/C=C/C[C@]3(C)OC4=CC(=O)O[C@]5(C)CC(=O)O[C@]45C[C@H]3C[C@H](O)[C@@]1(C)O2`, the IC50 in the experiment with HeLa [10] amounted to 50 µM; with SH-SY5Y [8] it was 83.5 µM.
